In ChEMBL document CHEMBL1122439 (J Med Chem, 1983):
Active and inactive are the calls of the source. The calls are words filed in the database; no cut-off is given here.

Tests used:
[1] = pKa of heterocyclic component measured as proton gained; type: physicochemical
Outline: (§1)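 Potentiometric titration in water with glass electrodes; heterocycle pKa taken as proton gained, urea-component pKa as proton lost; method upper limit pKa 11.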

Histamine H2 receptor = Histamine H2 receptor (Cavia porcellus, UniProt P47747); assay: Evaluated in vitro for Histamine H2 receptor inhibition using the dimaprit stimulated chronotropic response of the guinea pig atrium; type: tissue-based, Cardiac atrium
Outline: (§2)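 Isolated guinea pig atria; chronotropic response to rising concentrations of H2 agonist dimaprit (10⁻⁷–10⁻⁴ M) in presence of test agent; three to four atria per test concentration; -log K_I = log(ED50 dose ratio − 1) − log(drug dose).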

[2] = pKa of urea component measured as proton lost reference pKa for the 3,4 diaminothiadiazole 1-oxide is ~11 in water; type: physicochemical; conditions: buffer; outline: as §1
Canis familiaris [3] = assay: % Inhibition of acid output in dogs at a dose of 0.03 mg/kg administered intravenously; type: functional; conditions: Canis lupus familiaris, route intravenous
Outline: (§3)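 Dogs with chronic gastric fistula; gastric acid secretion evoked by maximal stimulating histamine dose (64 μg/kg, sc). Test agent given intravenously, or intragastrically via fistula for peroral dosing; percent inhibition of acid output recorded at the stated single dose.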

Canis familiaris [4] = assay: % Inhibition of acid output in dogs at a dose of 10 mg/kg administered perorally; type: functional; conditions: Canis lupus familiaris, route oral; outline: as §3
Canis familiaris [5] = assay: Effective dose administarted intravenously required for 50 % inhibition of acid output in dogs; value may range from 0.01-0.02; type: functional; conditions: Canis lupus familiaris, iv
Canis familiaris [6] = assay: Effective dose administarted intravenously required for 50 % inhibition of acid output in dogs; value may range from 0.01-0.08; type: functional; conditions: Canis lupus familiaris, iv
Canis familiaris [7] = assay: Effective dose administarted perorally required for 50 % inhibition of acid output in dogs; type: functional; conditions: Canis lupus familiaris, po
Canis familiaris [8] = assay: % Inhibition of acid output in dogs at a dose of 5.0 mg/kg administered intravenously; type: functional; conditions: Canis lupus familiaris, route intravenous; outline: as §3
Canis familiaris [9] = assay: % Inhibition of acid output in dogs at a dose of 20 mg/kg administered perorally; type: functional; conditions: Canis lupus familiaris, route oral; outline: as §3
[10] = molecular target: Histamine H2 receptor (Cavia porcellus) (UniProt P47747); assay: Evaluated in vitro for Histamine H2 receptor inhibition using the dimaprit stimulated chronotropic response of the guinea pig atrium; inact means inactive at 8 x 10 -8 M; type: tissue-based; conditions: Cardiac atrium, in the assay text read “8 x 10 -5 M” for “8 x 10 -8 M”; outline: as §2
Canis familiaris [11] = assay: Effective dose administarted intravenously required for 50 % inhibition of acid output in dogs; value may range from 0.15-0.18; type: functional; conditions: Canis lupus familiaris, iv
Canis familiaris [12] = assay: Effective dose administarted intravenously required for 50 % inhibition of acid output in dogs; Value may range from 0.01-0.03; type: functional; conditions: Canis lupus familiaris, iv
Canis familiaris [13] = assay: Effective dose administarted perorally required for 50 % inhibition of acid output in dogs; value may range from 0.7-10.9; type: functional; conditions: Canis lupus familiaris, po
Canis familiaris [14] = assay: % Inhibition of acid output in dogs at a dose of 3.0 mg/kg administered intravenously; type: functional; conditions: Canis lupus familiaris, route intravenous; outline: as §3

Sequence of Histamine H2 receptor (P47747 whole entry): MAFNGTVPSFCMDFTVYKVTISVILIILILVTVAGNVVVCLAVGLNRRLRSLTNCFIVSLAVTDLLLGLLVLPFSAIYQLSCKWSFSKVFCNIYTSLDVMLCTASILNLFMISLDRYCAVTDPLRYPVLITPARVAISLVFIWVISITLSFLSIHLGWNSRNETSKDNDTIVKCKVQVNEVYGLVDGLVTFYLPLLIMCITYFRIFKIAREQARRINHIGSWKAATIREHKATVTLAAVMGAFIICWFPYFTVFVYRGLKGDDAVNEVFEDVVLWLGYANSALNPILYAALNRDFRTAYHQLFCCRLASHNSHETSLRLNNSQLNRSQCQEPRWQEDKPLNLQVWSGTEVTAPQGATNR
Sequence of Histamine H2 receptor (Cavia porcellus) (P47747 whole entry): as above

Row | pKa [1] | Ki (Histamine H2 receptor) [nM] | Structure (SMILES) | inhibition in vivo at 0.03 mg/kg (Canis familiaris [3]) [%] | inhibition in vivo at 10 mg/kg (Canis familiaris [4]) [%] | inhibition in vivo at 5 mg/kg (Canis familiaris [8]) [%] | further results
1 | 6 | 200 | CN/C(=C/[N+](=O)[O-])Nc1cccc(-c2csc(N=C(N)N)n2)c1 | 59 | 70 | – | pKa [2]: 9.2
2 | – | 398 | CNc1n[s+]([O-])nc1Nc1cccc(-c2csc(N=C(N)N)n2)c1 (configuration not stated) | 85 | 21 | – | ED50 (Canis familiaris [5]): 0.017 mg/kg
3 | – | 15800 | CN/C(=C\[N+](=O)[O-])Nc1cccc(-c2[nH]cnc2C)c1 | – | – | 28 | inhibition in vivo at 20 mg/kg (Canis familiaris [9]): 54%
4 | 7.1 | – | CNC(=NCCSCc1csc(N=C(N)N)n1)NC#N [TIOTIDINE] | – | – | – | ED50 (Canis familiaris [7]): 0.12 mg/kg; ED50 (Canis familiaris [11]): 0.16 mg/kg
5 | 6.2 | 316 | C/N=C(\NC#N)Nc1cccc(-c2csc(N=C(N)N)n2)c1 | 79 | 73 | – | ED50 (Canis familiaris [12]): 0.02 mg/kg; ED50 (Canis familiaris [13]): 2.81 mg/kg
6 | 6.2 | 31600 | CN/C(=C\[N+](=O)[O-])Nc1ccc(-c2csc(N=C(N)N)n2)cc1 | – | – | – | pKa [2]: 9.7; inhibition in vivo at 3 mg/kg (Canis familiaris [14]): 55%

Further lines, the compound ahead of its results:

Row | Structure (SMILES) | pKa [1] | Ki (Histamine H2 receptor) [nM] | inhibition in vivo at 0.03 mg/kg (Canis familiaris [3]) [%] | inhibition in vivo at 10 mg/kg (Canis familiaris [4]) [%] | inhibition in vivo at 5 mg/kg (Canis familiaris [8]) [%] | further results
7 | N=C(N)Nc1nc(-c2cccc(Nc3n[s+]([O-])nc3N)c2)cs1 (configuration not stated) | 6.2 | 316 | 58 | 31 | – | ED50 (Canis familiaris [6]): 0.02 mg/kg; pKa [2]: 8.9
8 | CN/C(=N\CCSCc1nc[nH]c1C)NC#N [CIMETIDINE] | 6.4 | – | – | – | – | ED50 (Canis familiaris [7]): 2.86 mg/kg
9 | Cc1[nH]cnc1-c1cccc(Nc2n[s+]([O-])nc2N)c1 (configuration not stated) | – | 794 | – | – | 5 | inhibition in vivo at 20 mg/kg (Canis familiaris [9]): 1%
10 | C/N=C(\NC#N)Nc1ccc(-c2[nH]cnc2C)cc1 | – | – | – | – | 0 | -Log Ki [10]: inactive
11 | C/N=C(\NC#N)Nc1ccccc1-c1[nH]cnc1C | – | – | – | – | 4 | -Log Ki [10]: inactive
12 | CNC(=NC#N)Nc1cccc(-c2nc[nH]c2C)c1 | – | 39800 | – | – | 48 | –
